For data set [1], the target named is T1, N-lysine methyltransferase KMT5A (Homo sapiens) (UniProt Q9NQR1).
T1 sequence (whole entry): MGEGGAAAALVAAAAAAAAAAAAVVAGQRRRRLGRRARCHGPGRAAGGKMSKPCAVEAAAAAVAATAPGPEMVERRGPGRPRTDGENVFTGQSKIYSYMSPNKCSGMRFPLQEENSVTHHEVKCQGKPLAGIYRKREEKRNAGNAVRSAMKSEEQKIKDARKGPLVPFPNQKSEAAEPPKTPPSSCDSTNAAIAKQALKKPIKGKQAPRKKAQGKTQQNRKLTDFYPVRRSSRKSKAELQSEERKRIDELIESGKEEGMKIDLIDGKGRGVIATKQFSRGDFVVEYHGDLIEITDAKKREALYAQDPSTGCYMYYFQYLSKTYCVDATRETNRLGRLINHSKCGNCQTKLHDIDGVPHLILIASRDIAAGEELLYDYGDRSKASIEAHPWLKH
Kind of data set: Binding affinity to wild type SETD8 catalytic domain (unknown origin) (234 to 380 residues) expressed in Escherichia coli assessed as covalent adduct formation at 20 to 200 uM incubated for 3 hrs by LC-MSD-TOF analysis. The following applies: dose 20-200 µM.

The target of data set [2] is T2, N-lysine methyltransferase KMT5A (Homo sapiens, UniProt Q9NQR1).
T2 sequence (Q9NQR1 whole entry): T1 sequence (whole entry)
Kind of data set: Inhibition of recombinant SETD8 catalytic domain (unknown origin) (232 to 393 residues) expressed in Escherichia coli assessed as reduction in incorporation of [3H]-labeled methyl group into biotinylated H4 (1 to 24) peptide measured after 1 hr using [3H-SAM] by scintillation proximity assay. A general note: Scintillation proximity formats need no separation of bound from free tracer.

Data set [3] is described as follows: Permeability of compound. It is filed as ADME. Conditions: not told; read-out: permeability.
A short description of data set [4]: Efflux ratio of compound. It is filed as ADME. The following applies: not told.
The target of data set [5] is T1, N-lysine methyltransferase KMT5A (Homo sapiens). Kind of data set: Inhibition of SETD8 in human HeLa cells assessed as reduction in monomethylation of H4K20 up to 10 uM. It is filed as cell-based. The following applies: dose microM <=10.
Data set [6] addresses N-lysine methyltransferase SMYD2 (Homo sapiens) (UniProt Q9NRG4). The experiment in a line: Binding affinity to SMYD2 (unknown origin) by mass-spectrometric analysis.
The target in data set [7] is T3, Histone-lysine N-methyltransferase SMYD3 (Homo sapiens) (UniProt Q9H7B4).
T3 sequence (whole entry): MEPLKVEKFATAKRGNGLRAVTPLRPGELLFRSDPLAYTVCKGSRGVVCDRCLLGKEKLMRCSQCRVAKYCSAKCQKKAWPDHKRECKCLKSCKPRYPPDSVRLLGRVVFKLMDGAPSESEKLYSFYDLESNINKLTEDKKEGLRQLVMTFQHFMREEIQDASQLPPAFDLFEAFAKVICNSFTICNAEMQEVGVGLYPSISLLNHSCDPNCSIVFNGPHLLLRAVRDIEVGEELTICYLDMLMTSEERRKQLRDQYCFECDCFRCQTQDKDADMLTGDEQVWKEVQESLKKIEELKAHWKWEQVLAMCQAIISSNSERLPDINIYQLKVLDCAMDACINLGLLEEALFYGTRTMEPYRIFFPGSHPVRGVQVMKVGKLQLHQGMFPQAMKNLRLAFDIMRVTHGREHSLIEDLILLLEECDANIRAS
Kind of data set: Binding affinity to SMYD3 (unknown origin) by mass-spectrometric analysis.

Data set [8] has as its target Histone-lysine N-methyltransferase EZH2 (Homo sapiens) (UniProt Q15910). Kind of data set: Binding affinity to PRC2 (unknown origin) by mass-spectrometric analysis.
The target in data set [9] is T1, N-lysine methyltransferase KMT5A (Homo sapiens). The experiment in a line: Binding affinity to wild type SETD8 catalytic domain (unknown origin) (234 to 380 residues) expressed in Escherichia coli assessed as covalent adduct formation at 20 to 200 uM incubated for 3 hrs in presence of GSH by LC-MSD-TOF analysis. Conditions: dose 20-200 µM.
The species named for data set [10] is Homo sapiens. Kind of data set: Binding affinity to human recombinant N-terminal His-tagged SETD8 C343S mutant (234 to 380 residues) expressed in Escherichia coli assessed as covalent adduct formation at 20 to 200 uM incubated for 3 hrs by LC-MSD-TOF analysis. Conditions: dose 20-200 µM.
Data set [11] addresses T2, N-lysine methyltransferase KMT5A. Kind of data set: Inhibition of recombinant SETD8 catalytic domain (unknown origin) (232 to 393 residues) expressed in Escherichia coli assessed as reduction in incorporation of [3H]-labeled methyl group into biotinylated H4 (1 to 24) peptide measured after 5 hrs using [3H-SAM] by scintillation proximity assay. An outline of the steps: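 SETD8 catalytic domain (residues 232–393) was expressed in E. coli and purified. Compound was preincubated with the enzyme for a set time (1 h or 5 h) before a scintillation proximity methylation assay. IC50 was taken from a fitted concentration–response curve.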

The species named for data set [12] is Homo sapiens. The experiment in a line: Binding affinity to human recombinant N-terminal His-tagged SETD8 C311S mutant (234 to 380 residues) expressed in Escherichia coli assessed as covalent adduct formation at 20 to 200 uM incubated for 3 hrs by LC-MSD-TOF analysis. Conditions: dose 20-200 µM.
Data set [13] addresses T1, N-lysine methyltransferase KMT5A (Homo sapiens). The experiment in a line: Inhibition of wild type SETD8 catalytic domain (unknown origin) (234 to 380 residues) expressed in Escherichia coli assessed as compound-adduct monomer formation by measuring residual activity at 20 to 200 uM using varying levels of biotinylated H4 (1 to 24) peptide substrate measured after 1 hr in presence of [3H-SAM] by scintillation counting assay. The following applies: dose 20-200 µM. A digest of the protocol:
(§1)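 The adduct was purified by gel filtration, giving monomer and dimer fractions that interconvert after a short time. Each fraction was tested in the enzymatic assay, and residual activity was expressed relative to wild-type SETD8.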

Data set [14] has the same target. Kind of data set: Inhibition of wild type SETD8 catalytic domain (unknown origin) (234 to 380 residues) expressed in Escherichia coli assessed as compound-adduct dimer formation by measuring residual activity at 20 to 200 uM using varying levels of biotinylated H4 (1 to 24) peptide substrate measured after 1 hr in presence of [3H-SAM] by scintillation counting assay. Conditions: dose 20-200 µM. A digest of the protocol:
as §1

Molecules are shown by their SMILES. Activity calls are given as the source filed them. The rule behind the calls is not given here. Where only a bound is given, the exact number is not on record here.

Histone-lysine N-methyltransferase EZH2 (Homo sapiens), sequence (Q15910 whole entry, looked up, the tested form may be a part): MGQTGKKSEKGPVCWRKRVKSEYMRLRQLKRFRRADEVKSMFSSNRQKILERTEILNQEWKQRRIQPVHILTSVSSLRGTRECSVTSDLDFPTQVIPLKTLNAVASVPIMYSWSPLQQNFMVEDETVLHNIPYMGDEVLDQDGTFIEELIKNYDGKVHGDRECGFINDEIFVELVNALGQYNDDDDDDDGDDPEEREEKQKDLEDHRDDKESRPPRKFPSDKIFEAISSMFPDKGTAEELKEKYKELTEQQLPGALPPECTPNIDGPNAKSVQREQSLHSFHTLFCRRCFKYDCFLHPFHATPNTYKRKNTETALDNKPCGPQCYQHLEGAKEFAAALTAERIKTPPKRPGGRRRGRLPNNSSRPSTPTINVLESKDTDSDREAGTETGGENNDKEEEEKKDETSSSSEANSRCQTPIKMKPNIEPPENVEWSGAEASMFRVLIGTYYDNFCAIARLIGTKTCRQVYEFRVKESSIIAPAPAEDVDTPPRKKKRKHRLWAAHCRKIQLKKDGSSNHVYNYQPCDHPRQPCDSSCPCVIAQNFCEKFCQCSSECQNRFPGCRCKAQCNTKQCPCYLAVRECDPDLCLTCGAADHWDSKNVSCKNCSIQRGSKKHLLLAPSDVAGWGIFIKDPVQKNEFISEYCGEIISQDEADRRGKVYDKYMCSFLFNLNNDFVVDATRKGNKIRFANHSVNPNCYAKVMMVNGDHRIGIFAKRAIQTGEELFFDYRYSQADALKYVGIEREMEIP
N-lysine methyltransferase SMYD2 (Homo sapiens), sequence (Q9NRG4 whole entry): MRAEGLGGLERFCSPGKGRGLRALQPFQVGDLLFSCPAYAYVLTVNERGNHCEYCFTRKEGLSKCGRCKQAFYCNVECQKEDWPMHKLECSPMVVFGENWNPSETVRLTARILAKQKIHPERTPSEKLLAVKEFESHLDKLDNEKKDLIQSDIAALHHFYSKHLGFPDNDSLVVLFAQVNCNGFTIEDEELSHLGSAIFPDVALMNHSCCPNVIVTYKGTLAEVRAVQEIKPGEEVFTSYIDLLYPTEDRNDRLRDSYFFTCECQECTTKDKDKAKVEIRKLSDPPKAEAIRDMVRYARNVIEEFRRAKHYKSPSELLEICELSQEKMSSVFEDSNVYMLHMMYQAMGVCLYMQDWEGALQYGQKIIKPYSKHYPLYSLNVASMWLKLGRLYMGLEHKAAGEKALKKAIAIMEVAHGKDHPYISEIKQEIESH

A word on the IC50: it is the midpoint of a concentration-inhibition curve. Turning to `C=CC(=O)NCCCN(C)c1nc(N2CCCC2)nc2cc(OC)c(OC)cc12`, the result in data set [1] was inactive. Further, in [2], the IC50 is more than 200 µM.
Broadly, the efflux ratio is a quotient of directional permeabilities that is used to spot active efflux. For the molecule `C=CC(=O)NCCCNc1nc(N2CCCC2)nc2cc(OC)c(OC)cc12`, the Papp in data set [3] was 0.44 ×10⁻⁶ cm/s. For the same molecule, the efflux ratio in [4] was 137. Further, the inhibition result in [5] was “inactive”. Moreover, the outcome (in [6]; in data set [7]; in [8]; in the data set filed under Homo sapiens [12]) was inactive. For the same molecule, the result (in [9]; in the data set filed under Homo sapiens [10]; in data set [1]) was Active. The IC50 in [11] was 0.804 µM; in data set [2] it was 6.9 µM. Also, the Activity in [13] and in data set [14] was 10% each time.

(Values after ChEMBL document CHEMBL4673205, “Structure-Based Design of a Covalent Inhibitor of the SET Domain-Containing Protein 8 (SETD8) Lysine Methyltransferase” (J Med Chem, 2016).)
